Biological target: T1, D(1A) dopamine receptor (Homo sapiens, UniProt P21728)
Test: Inhibition of [3H]SCH23390 binding to dopamine D1 receptor (unknown origin) expressed in human HEK293 cells at 10 uM by liquid scintillation counter relative to control
Type: cell-based
Settings: not given
Method in brief: (§1)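 Stably transfected HEK293T D1 membranes, […], duplicate incubation 50 min at 30 °C with [3H]SCH23390 in 50 mM Tris, 4 mM MgCl2, pH 7.4. Nonspecific binding with 10 μM SCH23390. GF/B filtration, scintillation counting.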

T1 sequence (P21728 whole entry): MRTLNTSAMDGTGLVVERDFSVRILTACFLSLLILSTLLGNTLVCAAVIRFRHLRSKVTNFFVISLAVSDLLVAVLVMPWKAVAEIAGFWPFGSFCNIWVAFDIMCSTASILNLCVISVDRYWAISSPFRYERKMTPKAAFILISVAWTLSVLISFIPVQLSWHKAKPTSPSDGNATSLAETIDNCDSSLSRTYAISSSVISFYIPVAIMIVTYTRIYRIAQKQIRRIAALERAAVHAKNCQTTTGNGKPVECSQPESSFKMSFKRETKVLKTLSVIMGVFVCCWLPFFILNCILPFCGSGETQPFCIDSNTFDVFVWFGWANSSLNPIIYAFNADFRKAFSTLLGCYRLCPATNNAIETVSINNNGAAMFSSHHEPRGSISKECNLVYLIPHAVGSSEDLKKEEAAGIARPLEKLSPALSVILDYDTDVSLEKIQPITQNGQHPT

In order of falling inhibition:
1. COc1c(O)ccc2c1CN1CCc3cc4c(cc3[C@@H]1C2)OCC4  99.3%
2. COc1ccc2c(c1O)CN1CCc3cc4c(cc3[C@@H]1C2)OCO4  98.7%
3. COc1ccc2c(c1OC)CN1CCc3cc4c(cc3[C@@H]1C2)OCO4 [CANADINE]  98.3%

Biological target: T2, D(2) dopamine receptor (Homo sapiens, UniProt P14416)
T2 sequence (P14416 whole entry): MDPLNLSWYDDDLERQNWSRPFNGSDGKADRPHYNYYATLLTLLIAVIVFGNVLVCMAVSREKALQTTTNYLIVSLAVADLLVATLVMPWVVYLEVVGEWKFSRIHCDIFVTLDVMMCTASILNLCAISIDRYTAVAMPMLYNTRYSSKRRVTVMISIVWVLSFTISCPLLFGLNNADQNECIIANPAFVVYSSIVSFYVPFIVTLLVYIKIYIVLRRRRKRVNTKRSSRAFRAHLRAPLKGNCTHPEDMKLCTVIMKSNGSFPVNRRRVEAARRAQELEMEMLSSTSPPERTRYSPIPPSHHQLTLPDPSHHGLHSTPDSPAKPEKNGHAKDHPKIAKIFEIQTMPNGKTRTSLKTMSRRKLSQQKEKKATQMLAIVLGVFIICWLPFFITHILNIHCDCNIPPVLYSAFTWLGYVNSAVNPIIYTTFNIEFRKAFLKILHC
Test: Displacement of [3H]spiperone from dopamine D2 receptor (unknown origin) expressed in human HEK293 cells by liquid scintillation counter
Type: cell-based
Settings: not given

First: COc1ccc2c(c1O)CN1CCc3cc4c(cc3[C@@H]1C2)OCO4
Second: COc1ccc2c(c1OC)CN1CCc3cc4c(cc3[C@@H]1C2)OCO4 [CANADINE]
The Ki of the first is higher: over 5000 nM for the first, 119 nM for the second.

Biological target: T3, 5-hydroxytryptamine receptor 1A (Homo sapiens, UniProt P08908)
T3 sequence (P08908 whole entry): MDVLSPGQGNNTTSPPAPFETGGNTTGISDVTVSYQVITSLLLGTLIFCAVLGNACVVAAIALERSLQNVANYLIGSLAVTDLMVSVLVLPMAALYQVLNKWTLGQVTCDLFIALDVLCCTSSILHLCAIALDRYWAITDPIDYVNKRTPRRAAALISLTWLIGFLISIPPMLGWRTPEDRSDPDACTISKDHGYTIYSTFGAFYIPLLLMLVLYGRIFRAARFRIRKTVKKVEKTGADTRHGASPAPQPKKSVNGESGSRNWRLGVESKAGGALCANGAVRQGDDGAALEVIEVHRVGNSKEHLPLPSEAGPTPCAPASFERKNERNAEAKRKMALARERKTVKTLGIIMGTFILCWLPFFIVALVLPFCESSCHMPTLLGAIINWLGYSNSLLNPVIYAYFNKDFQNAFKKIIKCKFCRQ
Test: Displacement of [3H]8-OH-DPAT from 5-HT1A receptor (unknown origin) expressed in HEK293 cells by liquid scintillation counter
Type: cell-based
Settings: not given

`COc1ccc2c(c1O)CN1CCc3cc4c(cc3[C@@H]1C2)OCO4` and `COc1ccc2c(c1OC)CN1CCc3cc4c(cc3[C@@H]1C2)OCO4` [CANADINE] cannot be ordered by Ki: over 5000 nM for the first, over 5000 nM for the second.

With `COc1c(O)ccc2c1CN1CCc3cc4c(cc3[C@@H]1C2)OCC4` the Ki was over 5000 nM.

Biological target: T4, 5-hydroxytryptamine receptor 1A (Homo sapiens) (UniProt P08908)
T4 sequence (whole entry): T3 sequence (P08908 whole entry)
Test: Inhibition of [3H]8-OH-DPAT binding to 5-HT1A receptor (unknown origin) expressed in HEK293 cells at 10 uM by liquid scintillation counter relative to control
Type: cell-based
Settings: not given
Method in brief: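 Membranes of HEK293T stably transfected with 5-HT1A, […], incubated in duplicate 50 min at 30 °C with [3H]8-OH-DPAT in 50 mM Tris, 4 mM MgCl2, pH 7.4. Nonspecific binding with 10 μM WAY100635. Filtration on GF/B, cold Tris/EDTA wash, scintillation counting.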

In order of falling inhibition:
1. COc1ccc2c(c1OC)CN1CCc3cc4c(cc3[C@@H]1C2)OCO4 [CANADINE]  84.4%
2. COc1ccc2c(c1O)CN1CCc3cc4c(cc3[C@@H]1C2)OCO4  82.8%
3. COc1c(O)ccc2c1CN1CCc3cc4c(cc3[C@@H]1C2)OCC4  79.5%

Biological target: T5, 5-hydroxytryptamine receptor 2A (Homo sapiens, UniProt P28223)
T5 sequence (P28223 whole entry): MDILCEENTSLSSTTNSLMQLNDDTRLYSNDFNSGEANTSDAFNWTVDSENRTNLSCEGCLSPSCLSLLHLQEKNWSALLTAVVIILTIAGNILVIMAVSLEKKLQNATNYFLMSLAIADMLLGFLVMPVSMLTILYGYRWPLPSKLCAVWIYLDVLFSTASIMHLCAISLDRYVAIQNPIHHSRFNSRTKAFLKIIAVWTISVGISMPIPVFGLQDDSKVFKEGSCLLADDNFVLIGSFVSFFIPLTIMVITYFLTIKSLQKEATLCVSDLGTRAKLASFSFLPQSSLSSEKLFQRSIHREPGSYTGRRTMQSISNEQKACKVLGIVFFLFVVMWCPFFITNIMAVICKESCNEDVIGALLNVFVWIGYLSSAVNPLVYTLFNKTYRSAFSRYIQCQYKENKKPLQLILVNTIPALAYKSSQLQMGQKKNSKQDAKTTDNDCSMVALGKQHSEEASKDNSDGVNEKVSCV
Test: Displacement of [3H]Ketanserin from 5-HT2A receptor (unknown origin) expressed in HEK293 cells by liquid scintillation counter
Type: cell-based
Settings: not given

Work on `COc1c(O)ccc2c1CN1CCc3cc4c(cc3[C@@H]1C2)OCC4` yielded a Ki of 480 nM.

Biological target: T2, D(2) dopamine receptor
Settings: HEK293, at 10 µM

In order of rising inhibition:
1. COc1c(O)ccc2c1CN1CCc3cc4c(cc3[C@@H]1C2)OCC4  63.9%
2. COc1ccc2c(c1O)CN1CCc3cc4c(cc3[C@@H]1C2)OCO4  78%
3. COc1ccc2c(c1OC)CN1CCc3cc4c(cc3[C@@H]1C2)OCO4 [CANADINE]  88.7%

Biological target: T1, D(1A) dopamine receptor
Test: Displacement of [3H]SCH23390 from dopamine D1 receptor (unknown origin) expressed in human HEK293 cells by liquid scintillation counter
Type: cell-based
Settings: not given
Method in brief: as §1

In order of rising Ki:
1. COc1c(O)ccc2c1CN1CCc3cc4c(cc3[C@@H]1C2)OCC4  7.5 nM
2. COc1ccc2c(c1O)CN1CCc3cc4c(cc3[C@@H]1C2)OCO4  60 nM
3. COc1ccc2c(c1OC)CN1CCc3cc4c(cc3[C@@H]1C2)OCO4 [CANADINE]  66 nM

Biological target: T5, 5-hydroxytryptamine receptor 2A
Test: Inhibition of [3H]Ketanserin binding to 5-HT2A receptor (unknown origin) expressed in HEK293 cells at 10 uM by liquid scintillation counter relative to control
Type: cell-based
Settings: not given
Method in brief: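 Membranes of HEK293T stably transfected with 5-HT2A, […], incubated in duplicate 15 min at 37 °C with [3H]ketanserin in 50 mM Tris, 4 mM MgCl2, pH 7.4. […] GF/B filtration, cold wash, scintillation counting.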

In order of rising inhibition:
1. COc1ccc2c(c1OC)CN1CCc3cc4c(cc3[C@@H]1C2)OCO4 [CANADINE]  46.6%
2. COc1ccc2c(c1O)CN1CCc3cc4c(cc3[C@@H]1C2)OCO4  49.1%
3. COc1c(O)ccc2c1CN1CCc3cc4c(cc3[C@@H]1C2)OCC4  91.7%

Reference: ChEMBL document CHEMBL2331343 (Bioorg Med Chem, 2013)
